For orientation: IC50 means the concentration that gives 50% inhibition.

Values joined by “and” are separate entries in the source; they are usually repeats but may differ in a detail not shown here. Identical values can stand only once. Active and inactive are the calls of the source.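 How the source made its calls: active means IC50 of 10 µM or lower on HIF-2a in both cell lines, but not on HIF-1a; inactive means the rest, including compounds also potent on HIF-1a.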

Holding throughout (test): HIF reporter inhibition across pancreatic and renal lines – cell-based, luminescence, MIAPaCa-2, 786-0, panel, SAR follow-up (AID 652011)
One experiment relates to HIF2a PANC. To be noted: MIAPaCa-2/PANC HIF reporter, luciferase luminescence, desferoxamine, overnight. An outline of the steps: (§1)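 Also added: desferoxamine added before compound. Dosing: compounds from 10 mM and 0.3125 mM stocks, 1% DMSO final. Timing: overnight seeding and compound exposure, 37 °C, 5% CO2, 10-min detection. Detection: luciferase luminescence with One-Glo reagent.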

The next experiment deals with HIF1a. To be noted: MIAPaCa-2/PANC HIF reporter, luciferase luminescence, desferoxamine, overnight. An outline of the steps: as §1
Experiment [1] addresses Endothelial PAS domain-containing protein 1 (Homo sapiens) (UniProt Q99814). The conditions noted are these: MIAPaCa-2/PANC HIF reporter, luciferase luminescence, desferoxamine, overnight; HIF2a PANC cells; mean of runs. An outline of the steps: as §1
Setting [2] is: run 1, individual run IC50, panel line.
Where [3] appears, read: run 2, individual run IC50, panel line.

Endothelial PAS domain-containing protein 1 (Homo sapiens), sequence (Q99814 whole entry, looked up, the tested form may be a part): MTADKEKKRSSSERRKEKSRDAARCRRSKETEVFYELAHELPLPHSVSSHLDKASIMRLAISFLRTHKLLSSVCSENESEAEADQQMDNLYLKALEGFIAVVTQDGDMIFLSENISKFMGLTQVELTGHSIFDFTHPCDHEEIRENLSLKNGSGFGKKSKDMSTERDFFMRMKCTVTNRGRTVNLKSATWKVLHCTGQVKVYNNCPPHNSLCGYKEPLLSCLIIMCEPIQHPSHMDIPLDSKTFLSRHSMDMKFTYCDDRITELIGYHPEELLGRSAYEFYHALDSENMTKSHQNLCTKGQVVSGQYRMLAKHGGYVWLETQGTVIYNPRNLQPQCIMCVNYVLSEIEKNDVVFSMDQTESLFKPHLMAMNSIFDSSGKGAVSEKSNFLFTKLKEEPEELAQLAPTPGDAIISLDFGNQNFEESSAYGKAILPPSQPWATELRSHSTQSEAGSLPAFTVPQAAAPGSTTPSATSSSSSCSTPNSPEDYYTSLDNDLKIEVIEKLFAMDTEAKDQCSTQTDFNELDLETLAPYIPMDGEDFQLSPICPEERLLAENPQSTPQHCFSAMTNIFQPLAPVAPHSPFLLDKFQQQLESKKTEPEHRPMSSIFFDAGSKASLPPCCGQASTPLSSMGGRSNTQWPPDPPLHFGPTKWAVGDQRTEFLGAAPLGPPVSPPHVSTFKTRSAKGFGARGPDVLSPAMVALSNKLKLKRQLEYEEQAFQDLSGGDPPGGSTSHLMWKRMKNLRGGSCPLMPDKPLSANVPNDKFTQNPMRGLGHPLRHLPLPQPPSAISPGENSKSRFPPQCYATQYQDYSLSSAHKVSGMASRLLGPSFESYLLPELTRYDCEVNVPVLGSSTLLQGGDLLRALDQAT

Consider `CCNC(=O)CCc1nc(-c2ccc(C(C)C)cc2)no1`, for which the IC50 with HIF2a PANC (setting [2]) is above 99 µM; in the experiment on HIF2a PANC (setting [3]), above 99 µM; with HIF1a (setting [2]), above 99 µM; with HIF1a (setting [3]) it was above 99 µM; in experiment [1], > 99 µM (inactive).
With `CNC(=O)CCc1nc(-c2ccccc2)no1`, the IC50 in the experiment on HIF2a PANC (setting [2]) is above 99 µM; with HIF2a PANC (setting [3]), above 99 µM; in the experiment on HIF1a (setting [2]) it was above 99 µM; in the experiment on HIF1a (setting [3]), above 99 µM; in experiment [1] it was > 99 µM (inactive).
Regarding `CCc1ccc(-c2noc(CCC(=O)NC)n2)cc1`, the IC50 was above 99 µM with HIF2a PANC (setting [2]); above 99 µM with HIF2a PANC (setting [3]); above 99 µM with HIF1a (setting [2]); above 99 µM in the experiment on HIF1a (setting [3]); > 99 µM (inactive) in experiment [1].
Consider `CCNC(=O)CCc1nc(-c2ccc(OCC)cc2)no1`, for which the IC50 with HIF2a PANC (setting [2]) was above 99 µM; in the experiment on HIF2a PANC (setting [3]), above 99 µM; with HIF1a (setting [2]) it was above 99 µM; with HIF1a (setting [3]) it was above 99 µM; in experiment [1], > 99 µM (inactive).
On to `CCC(C)NC(=O)CCc1nc(-c2ccc(C(C)C)cc2)no1` (configuration not stated), for which the IC50 in the experiment on HIF2a PANC (setting [2]) is above 99 µM; with HIF2a PANC (setting [3]), above 99 µM; in the experiment on HIF1a (setting [2]), above 99 µM; with HIF1a (setting [3]), above 99 µM; in experiment [1], > 99 µM (inactive).
In the case of `CCc1ccc(-c2noc(CCC(=O)NC(C)CC)n2)cc1` (configuration not stated), the IC50 is above 99 µM with HIF2a PANC (setting [2]); above 99 µM in the experiment on HIF2a PANC (setting [3]); above 99 µM with HIF1a (setting [2]); above 99 µM in the experiment with HIF1a (setting [3]); > 99 µM (inactive) in experiment [1].
With `CCCNC(=O)CCc1nc(-c2ccc(C(C)(C)C)cc2)no1`, the IC50 in the experiment with HIF2a PANC (setting [2]) is above 99 µM; with HIF2a PANC (setting [3]), below 0.19 µM; with HIF1a (setting [2]) it was above 99 µM; in the experiment on HIF1a (setting [3]), above 99 µM. Moreover, the IC50 entry in experiment [1] is “inactive”.
Consider `CCC(C)NC(=O)CCc1nc(-c2ccccc2)no1` (configuration not stated), for which the half-maximal inhibitory concentration (IC50) in the experiment with HIF2a PANC (setting [2]) is above 99 µM; in the experiment with HIF2a PANC (setting [3]), above 99 µM; in the experiment on HIF1a (setting [2]), above 99 µM; in the experiment with HIF1a (setting [3]), above 99 µM; in experiment [1] it was > 99 µM (inactive).
For `CCOc1ccc(-c2noc(CCC(=O)NC)n2)cc1`, the IC50 was 1.72 µM in the experiment on HIF2a PANC (setting [2]); 0.673 µM with HIF2a PANC (setting [3]); above 99 µM with HIF1a (setting [2]); above 99 µM in the experiment with HIF1a (setting [3]); 1.2 µM in experiment [1].
As for `CCCCc1ccc(-c2noc(CCC(=O)NC)n2)cc1`, the half-maximal inhibitory concentration (IC50) in the experiment with HIF2a PANC (setting [2]) is above 99 µM; in the experiment with HIF2a PANC (setting [3]), above 99 µM; with HIF1a (setting [2]), above 99 µM; in the experiment with HIF1a (setting [3]), above 99 µM; in experiment [1], > 99 µM (inactive).
As for `CC(C)(C)c1ccc(-c2noc(CCC(N)=O)n2)cc1`, the IC50 was below 0.19 µM in the experiment on HIF2a PANC (setting [2]); below 0.19 µM in the experiment on HIF2a PANC (setting [3]); above 99 µM in the experiment with HIF1a (setting [2]); above 99 µM with HIF1a (setting [3]); below 0.19 µM in experiment [1].
As to `CCCCc1ccc(-c2noc(CCC(=O)NCC)n2)cc1`, the IC50 is below 0.19 µM with HIF2a PANC (setting [2]); below 0.19 µM with HIF2a PANC (setting [3]); above 99 µM with HIF1a (setting [2]); above 99 µM with HIF1a (setting [3]); below 0.19 µM in experiment [1].
In the case of `CC(C)CNC(=O)CCc1nc(-c2ccc(C(C)(C)C)cc2)no1`, the IC50 with HIF2a PANC (setting [2]) was below 0.19 µM; in the experiment with HIF2a PANC (setting [3]), below 0.19 µM; with HIF1a (setting [2]) it was above 99 µM; with HIF1a (setting [3]), above 99 µM; in experiment [1], below 0.19 µM.
With `O=C(O)CCc1nc(-c2ccccc2)no1`, the 50% inhibitory concentration (IC50) with HIF2a PANC (setting [2]) is above 99 µM; in the experiment with HIF2a PANC (setting [3]) it was above 99 µM; in the experiment with HIF1a (setting [2]) it was above 99 µM; in the experiment on HIF1a (setting [3]), above 99 µM; in experiment [1], > 99 µM (inactive).
`CCNC(=O)CCc1nc(-c2ccc(CC)cc2)no1`: the IC50 was above 99 µM in the experiment with HIF2a PANC (setting [2]); above 99 µM with HIF2a PANC (setting [3]); above 99 µM with HIF1a (setting [2]); above 99 µM in the experiment with HIF1a (setting [3]); > 99 µM (inactive) in experiment [1].
`CC(C)(C)c1ccc(-c2noc(CCC(=O)N3CCCCC3)n2)cc1`: the IC50 in the experiment with HIF2a PANC (setting [2]) is above 99 µM; in the experiment on HIF2a PANC (setting [3]), 38.2 µM; in the experiment on HIF1a (setting [2]) it was above 99 µM; in the experiment on HIF1a (setting [3]), above 99 µM. For the same compound, in experiment [1], the IC50 entry is “inactive”.
On to `CCNC(=O)CCc1nc(-c2cccc(C)c2)no1`, for which the IC50 in the experiment on HIF2a PANC (setting [2]) is above 99 µM; in the experiment with HIF2a PANC (setting [3]), above 99 µM; in the experiment with HIF1a (setting [2]), above 99 µM; in the experiment with HIF1a (setting [3]), above 99 µM; in experiment [1], > 99 µM (inactive).
`CCNC(=O)CCc1nc(-c2cccc(F)c2)no1`: the IC50 in the experiment on HIF2a PANC (setting [2]) is above 99 µM; in the experiment with HIF2a PANC (setting [3]) it was above 99 µM; with HIF1a (setting [2]), above 99 µM; in the experiment on HIF1a (setting [3]), above 99 µM; in experiment [1], > 99 µM (inactive).
For the compound `CCc1ccc(-c2noc(CCC(=O)NC(C)(C)C)n2)cc1`, the IC50 was above 99 µM in the experiment on HIF2a PANC (setting [2]); above 99 µM in the experiment on HIF2a PANC (setting [3]); above 99 µM in the experiment on HIF1a (setting [2]); above 99 µM in the experiment on HIF1a (setting [3]); > 99 µM (inactive) in experiment [1].
`CCc1ccc(-c2noc(CCC(=O)NC3CC3)n2)cc1`: the concentration for half-maximal inhibition (IC50) was above 99 µM with HIF2a PANC (setting [2]); above 99 µM with HIF2a PANC (setting [3]); above 99 µM in the experiment with HIF1a (setting [2]); above 99 µM in the experiment on HIF1a (setting [3]); > 99 µM (inactive) in experiment [1].
Regarding `CCNC(=O)CCc1nc(-c2ccccc2C)no1`, the concentration for half-maximal inhibition (IC50) in the experiment on HIF2a PANC (setting [2]) is above 99 µM; in the experiment with HIF2a PANC (setting [3]), above 99 µM; in the experiment on HIF1a (setting [2]), above 99 µM; with HIF1a (setting [3]) it was above 99 µM; in experiment [1] it was > 99 µM (inactive).
Take `CCNC(=O)CCc1nc(-c2ccc(C(C)(C)C)cc2)no1`: the IC50 was > 99 µM and < 10 µM with HIF2a PANC (setting [2]); below 0.19 µM in the experiment with HIF2a PANC (setting [3]); above 99 µM in the experiment with HIF1a (setting [2]); above 99 µM in the experiment with HIF1a (setting [3]).
As to `CNC(=O)CCc1nc(-c2ccc(C)cc2)no1`, the half-maximal inhibitory concentration (IC50) is 48 µM in the experiment on HIF2a PANC (setting [2]), above 99 µM with HIF2a PANC (setting [3]), above 99 µM in the experiment with HIF1a (setting [2]) and above 99 µM in the experiment with HIF1a (setting [3]). Also, in experiment [1], the IC50 entry was “inactive”.
With `CCCCc1ccc(-c2noc(CCC(=O)NC(C)CC)n2)cc1` (configuration not stated), the IC50 in the experiment with HIF2a PANC (setting [2]) was below 0.19 µM; in the experiment with HIF2a PANC (setting [3]) it was below 0.19 µM; in the experiment on HIF1a (setting [2]), above 99 µM; in the experiment on HIF1a (setting [3]), above 99 µM; in experiment [1], below 0.19 µM.
`CCNC(=O)CCc1nc(-c2ccccc2)no1`: the IC50 in the experiment on HIF2a PANC (setting [2]) is above 99 µM; in the experiment with HIF2a PANC (setting [3]), above 99 µM; in the experiment with HIF1a (setting [2]), above 99 µM; with HIF1a (setting [3]), above 99 µM; in experiment [1], > 99 µM (inactive).
Regarding `CC(C)c1ccc(-c2noc(CCC(=O)NC(C)(C)C)n2)cc1`, the IC50 in the experiment with HIF2a PANC (setting [2]) is above 99 µM; with HIF2a PANC (setting [3]), above 99 µM; in the experiment on HIF1a (setting [2]), above 99 µM; with HIF1a (setting [3]) it was above 99 µM; in experiment [1], > 99 µM (inactive).
On to `CNC(=O)CCc1nc(-c2ccc(Cl)cc2)no1`, for which the IC50 is above 99 µM in the experiment with HIF2a PANC (setting [2]); above 99 µM with HIF2a PANC (setting [3]); above 99 µM with HIF1a (setting [2]); above 99 µM in the experiment with HIF1a (setting [3]); > 99 µM (inactive) in experiment [1].
With `CNC(=O)CCc1nc(-c2ccc(OC)cc2)no1`, the IC50 in the experiment on HIF2a PANC (setting [2]) was above 99 µM; with HIF2a PANC (setting [3]), above 99 µM; in the experiment on HIF1a (setting [2]), above 99 µM; in the experiment on HIF1a (setting [3]), above 99 µM; in experiment [1], > 99 µM (inactive).
As to `CC(C)(C)c1ccc(-c2noc(CCC(=O)NCc3ccco3)n2)cc1`, the IC50 with HIF2a PANC (setting [2]) is below 0.19 µM; in the experiment on HIF1a (setting [2]), above 99 µM; with HIF1a (setting [3]) it was above 99 µM.

The record behind these values is PubChem BioAssay AID652011 (Sanford-Burnham Center for Chemical Genomics, 2013).
